Data on 20 molecules can be found in ChEMBL document CHEMBL4732243, “Design, synthesis, and structure activity relationship analysis of new betulinic acid derivatives as potent HIV inhibitors” (Eur J Med Chem, 2021).

Data set [1] relates to Human immunodeficiency virus 1. The data set is described as follows: Antiviral activity against HIV-1 NL4-3 infected in human MT4 cells assessed as reduction in p24 gag protein incubated for 4 days by ELISA. It is filed as functional, organism-based. As to conditions: Human immunodeficiency virus 1, NL4-3, MT4, 96 h. The essentials: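 MT-4 cells infected with HIV-1 NL4-3 at MOI 0.01, serial compound concentrations, in 96-well format. Supernatant p24 antigen measured by capture ELISA on day 4 post-infection. IC50 is the concentration that inhibits NL4-3 replication by 50%. Bevirimat run in parallel as the reference.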

The test system of a further data set is MT4. The data set is described as follows: Cytotoxicity against human MT4 cells assessed as reduction in cell viability incubated for 2 days by CytoTox-Glo cytotoxicity assay. Format: cell-based. As to conditions: mt4, 48 h, time 2 day. The essentials: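 Mock-infected MT-4 cells cultured 2 days with a range of compound concentrations. Viability measured by CytoTox-Glo, following the kit protocol, as percent viable cells. CC50 is the concentration giving a 50% reduction in cell viability.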

Where only a bound is given, the exact number is not on record here.

Take `C=C(C)[C@@H]1CC[C@]2(C(=O)N3CCN(C(=O)CCc4ccc5c(c4)OCO5)CC3)CC[C@]3(C)[C@H](CC[C@@H]4[C@@]5(C)CC[C@H](OC(=O)CC(C)(C)C(=O)O)C(C)(C)[C@@H]5CC[C@]43C)[C@@H]12`: the values for the IC50 in data set [1] (read-out: IC50) and in data set [1] (read-out: pIC50 (converted)) were 22 nM and 21.9 nM, respectively. Besides, the CC50 – broadly, the concentration at which the toxic effect on the cells reaches its halfway point – in the data set with MT4 was more than 2000 nM.
Turning to `C=C(C)[C@@H]1CC[C@]2(C(=O)N3CCN(C(=O)/C=C/c4csc5ccccc45)CC3)CC[C@]3(C)[C@H](CC[C@@H]4[C@@]5(C)CC[C@H](OC(=O)CC(C)(C)C(=O)O)C(C)(C)[C@@H]5CC[C@]43C)[C@@H]12`, the values for the IC50 in data set [1] (read-out: IC50) and in data set [1] (read-out: pIC50 (converted)) were 180 nM and 182 nM, respectively. Moreover, the CC50 in the data set with MT4 is more than 2000 nM.
Turning to `C=C(C)[C@@H]1CC[C@]2(C(=O)N3CCN(C(=O)/C(C)=C/c4ccc5c(c4)OCO5)CC3)CC[C@]3(C)[C@H](CC[C@@H]4[C@@]5(C)CC[C@H](OC(=O)CC(C)(C)C(=O)O)C(C)(C)[C@@H]5CC[C@]43C)[C@@H]12`, the IC50 is 57 nM in data set [1] (read-out: IC50) and 57.5 nM in data set [1] (read-out: pIC50 (converted)). For the same molecule, the CC50 in the data set on MT4 was more than 2000 nM.
For the molecule `C=C(C)[C@@H]1CC[C@]2(C(=O)N3CCN(C(=O)/C=C/c4ccc5c(c4)CCO5)CC3)CC[C@]3(C)[C@H](CC[C@@H]4[C@@]5(C)CC[C@H](OC(=O)CC(C)(C)C(=O)O)C(C)(C)[C@@H]5CC[C@]43C)[C@@H]12`, the IC50 in data set [1] (read-out: IC50) is 67 nM; in data set [1] (read-out: pIC50 (converted)), 67.6 nM. For the same molecule, the CC50 with MT4 is more than 2000 nM.
As for `C=C(C)[C@@H]1CC[C@]2(C(=O)N3CCN(C(=O)/C=C/c4ccc(O)c(OCc5cccc(Cl)c5)c4)CC3)CC[C@]3(C)[C@H](CC[C@@H]4[C@@]5(C)CC[C@H](OC(=O)CC(C)(C)C(=O)O)C(C)(C)[C@@H]5CC[C@]43C)[C@@H]12`, in data set [1] (read-out: IC50), the IC50 is 190 nM. Besides, the CC50 in the data set on MT4 is more than 2000 nM.
Regarding `C=C(C)[C@@H]1CC[C@]2(C(=O)N3CCN(C(=O)/C=C/c4ccc(OCOC)c(OCc5cccc(Cl)c5)c4)CC3)CC[C@]3(C)[C@H](CC[C@@H]4[C@@]5(C)CC[C@H](OC(=O)CC(C)(C)C(=O)O)C(C)(C)[C@@H]5CC[C@]43C)[C@@H]12`, the IC50 in data set [1] (read-out: IC50) was found to be 460 nM. Also, the CC50 with MT4 was more than 2000 nM.
Regarding `C=C(C)[C@@H]1CC[C@]2(C(=O)N3CCN(C(=O)/C=C/c4ccc5c(c4)OCCO5)CC3)CC[C@]3(C)[C@H](CC[C@@H]4[C@@]5(C)CC[C@H](OC(=O)CC(C)(C)C(=O)O)C(C)(C)[C@@H]5CC[C@]43C)[C@@H]12`, the IC50 was 50 nM in data set [1] (read-out: IC50) and 50.1 nM in data set [1] (read-out: pIC50 (converted)). The CC50 in the data set with MT4 was more than 2000 nM.
As to `C=C(C)[C@@H]1CC[C@]2(C(=O)N3CCN(C(=O)c4cc5cc(OC)ccc5[nH]4)CC3)CC[C@]3(C)[C@H](CC[C@@H]4[C@@]5(C)CC[C@H](OC(=O)CC(C)(C)C(=O)O)C(C)(C)[C@@H]5CC[C@]43C)[C@@H]12`, the IC50 in data set [1] (read-out: IC50) was 53 nM; in data set [1] (read-out: pIC50 (converted)), 52.5 nM. The CC50 with MT4 is more than 2000 nM.
For the molecule `C=C(C)[C@@H]1CC[C@]2(C(=O)N3CCN(C(=O)/C=C/c4cccs4)CC3)CC[C@]3(C)[C@H](CC[C@@H]4[C@@]5(C)CC[C@H](OC(=O)CC(C)(C)C(=O)O)C(C)(C)[C@@H]5CC[C@]43C)[C@@H]12`, the IC50 is 32 nM in data set [1] (read-out: IC50) and 32.4 nM in data set [1] (read-out: pIC50 (converted)). In addition, in the data set with MT4, the CC50 is more than 2000 nM.
In the same order, the values of `C=C(C)[C@@H]1CC[C@]2(C(=O)N3CCN(C(=O)/C=C/c4ccc(OCc5cccc([N+](=O)[O-])c5)c(OC)c4)CC3)CC[C@]3(C)[C@H](CC[C@@H]4[C@@]5(C)CC[C@H](OC(=O)CC(C)(C)C(=O)O)C(C)(C)[C@@H]5CC[C@]43C)[C@@H]12` are 750 nM, 759 nM and more than 2000 nM.
As to `C=C(C)[C@@H]1CC[C@]2(C(=O)N3CCN(C(=O)/C=C/c4ccc5occc5c4)CC3)CC[C@]3(C)[C@H](CC[C@@H]4[C@@]5(C)CC[C@H](OC(=O)CC(C)(C)C(=O)O)C(C)(C)[C@@H]5CC[C@]43C)[C@@H]12`, the IC50 is 150 nM in data set [1] (read-out: IC50) and 151 nM in data set [1] (read-out: pIC50 (converted)). In addition, the CC50 with MT4 was more than 2000 nM.
Regarding `C=C(C)[C@@H]1CC[C@]2(C(=O)N3CCN(C(=O)/C=C/c4ccc5c(c4)OC(F)(F)O5)CC3)CC[C@]3(C)[C@H](CC[C@@H]4[C@@]5(C)CC[C@H](OC(=O)CC(C)(C)C(=O)O)C(C)(C)[C@@H]5CC[C@]43C)[C@@H]12`, the IC50 is 590 nM in data set [1] (read-out: IC50) and 589 nM in data set [1] (read-out: pIC50 (converted)). In addition, the CC50 in the data set on MT4 was more than 2000 nM.
In the case of `C=C(C)[C@@H]1CC[C@]2(C(=O)N3CCN(C(=O)/C=C/c4ccc5[nH]ccc5c4)CC3)CC[C@]3(C)[C@H](CC[C@@H]4[C@@]5(C)CC[C@H](OC(=O)CC(C)(C)C(=O)O)C(C)(C)[C@@H]5CC[C@]43C)[C@@H]12`, the values for the IC50 in data set [1] (read-out: IC50) and in data set [1] (read-out: pIC50 (converted)) were 50 nM and 50.1 nM, respectively. Besides, the CC50 in the data set on MT4 was more than 2000 nM.
On to `C=C(C)[C@@H]1CC[C@]2(C(=O)N3CCN(C(=O)/C(=C/c4ccc5c(c4)OCO5)CC)CC3)CC[C@]3(C)[C@H](CC[C@@H]4[C@@]5(C)CC[C@H](OC(=O)CC(C)(C)C(=O)O)C(C)(C)[C@@H]5CC[C@]43C)[C@@H]12`, for which the IC50 was 130 nM in data set [1] (read-out: IC50) and 129 nM in data set [1] (read-out: pIC50 (converted)). In the data set with MT4, the CC50 was more than 2000 nM.
Regarding `C=C(C)[C@@H]1CC[C@]2(C(=O)N3CCN(c4cc(NCc5ccccc5)ncn4)CC3)CC[C@]3(C)[C@H](CC[C@@H]4[C@@]5(C)CC[C@H](OC(=O)CC(C)(C)C(=O)O)C(C)(C)[C@@H]5CC[C@]43C)[C@@H]12`, the IC50 in data set [1] (read-out: IC50) turned out to be 37 nM. The CC50 in the data set on MT4 was more than 2000 nM.
With `C=C(C)[C@@H]1CC[C@]2(C(=O)N3CCN(C(=O)/C=C/c4cn(C)c5ccccc45)CC3)CC[C@]3(C)[C@H](CC[C@@H]4[C@@]5(C)CC[C@H](OC(=O)CC(C)(C)C(=O)O)C(C)(C)[C@@H]5CC[C@]43C)[C@@H]12`, the values for the IC50 in data set [1] (read-out: IC50) and in data set [1] (read-out: pIC50 (converted)) were 140 nM and 141 nM, respectively. For the same molecule, in the data set on MT4, the cytotoxic concentration (CC50) is more than 2000 nM.
In the case of `C=C(C)[C@@H]1CC[C@]2(C(=O)N3CCN(C(=O)/C=C/c4cccc(OCOC)c4)CC3)CC[C@]3(C)[C@H](CC[C@@H]4[C@@]5(C)CC[C@H](OC(=O)CC(C)(C)C(=O)O)C(C)(C)[C@@H]5CC[C@]43C)[C@@H]12`, the values for the IC50 in data set [1] (read-out: IC50) and in data set [1] (read-out: pIC50 (converted)) were 90 nM and 89.1 nM, respectively. The CC50 in the data set on MT4 was more than 2000 nM.
For the molecule `C=C(C)[C@@H]1CC[C@]2(C(=O)N3CCN(C(=O)/C=C/c4ccc(OCOC)cc4)CC3)CC[C@]3(C)[C@H](CC[C@@H]4[C@@]5(C)CC[C@H](OC(=O)CC(C)(C)C(=O)O)C(C)(C)[C@@H]5CC[C@]43C)[C@@H]12`, the IC50 in data set [1] (read-out: IC50) and in data set [1] (read-out: pIC50 (converted)) was 200 nM throughout. In addition, the half-maximal cytotoxic concentration (CC50) in the data set with MT4 was more than 2000 nM.
Consider `C=C(C)[C@@H]1CC[C@]2(C(=O)N3CCN(C(=O)/C=C/c4cccc(O)c4)CC3)CC[C@]3(C)[C@H](CC[C@@H]4[C@@]5(C)CC[C@H](OC(=O)CC(C)(C)C(=O)O)C(C)(C)[C@@H]5CC[C@]43C)[C@@H]12`, for which the values for the IC50 in data set [1] (read-out: IC50) and in data set [1] (read-out: pIC50 (converted)) were 53 nM and 52.5 nM, respectively. Also, in the data set with MT4, the 50% cytotoxic concentration (CC50) was more than 2000 nM.
Regarding `C=C(C)[C@@H]1CC[C@]2(C(=O)N3CCN(C(=O)/C=C/c4c[nH]c5ccccc45)CC3)CC[C@]3(C)[C@H](CC[C@@H]4[C@@]5(C)CC[C@H](OC(=O)CC(C)(C)C(=O)O)C(C)(C)[C@@H]5CC[C@]43C)[C@@H]12`, the values for the IC50 in data set [1] (read-out: IC50) and in data set [1] (read-out: pIC50 (converted)) were 69 nM and 69.2 nM, respectively. In the data set with MT4, the CC50 was more than 2000 nM.
